Results published in ChEMBL document CHEMBL1146506, “Sesquiterpene coumarins from Ferula fukanensis and nitric oxide production inhibitory effects” (J Nat Prod, 2004).
The source made the active and inactive calls. The calls are words filed in the database; no cut-off is given here.

Legend:
RAW264.7 [1] = assay: Inhibition of LPS and INF-gamma-induced iNOS mRNA expression in mouse RAW264.7 cells by RT-PCR analysis; type: functional, cell-based
Procedure, shortened: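 Cells at 1.2 × 10^6 cells/mL, preincubated 2 h at 37 °C, then test compound added with LPS (100 ng/mL) and IFN-γ (0.33 ng/mL) for about 8 h. Total RNA (250 ng) reverse-transcribed with oligo(dT) primer. iNOS and GAPDH amplified with specific primers for 25 cycles (94 °C 1 min, 60 °C 1 min, 72 °C 1.5 min).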

RAW264.7 [2] = assay: Inhibition of LPS and INF-gamma-induced NO production in mouse RAW264.7 cells; type: functional, cell-based
Procedure, shortened: (§1)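 Cells seeded at 1.2 × 10^6 cells/mL, preincubated 2 h at 37 °C. Test compound added together with E. coli LPS (100 ng/mL) and recombinant mouse IFN-γ (0.33 ng/mL), then incubated at 37 °C, usually 16 h. Nitrite in chilled culture supernatant measured with Griess reagent (1% sulfanilamide in 5% H3PO4, 0.1% naphthylethylenediamine) against NaNO2 standards, read at 550 nm minus 630 nm background.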

RAW264.7 [3] = assay: Inhibition of LPS and INF-gamma-induced NO production in mouse RAW264.7 cells at 10 ug/mL; type: functional, cell-based; procedure, shortened: as §1
RAW264.7 [4] = assay: Cytotoxicity against mouse RAW264.7 cells at 10 ug/mL; type: cell-based
Procedure, shortened: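 MTT assay. Compound given at 0.3–10 µg/mL during LPS/IFN-γ treatment for 24 h.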

| SMILES | Activity (RAW264.7 [1]) | IC50 (RAW264.7 [2]) | Activity (RAW264.7 [3]) | Activity (RAW264.7 [4]) |
| --- | --- | --- | --- | --- |
| CC(C)=CC(=O)/C=C(/C)CCC[C@@]1(C)Oc2c(c(=O)oc3cc(O)ccc23)[C@H]1C (relative stereo) [FUKANEFUROMARIN D] | Dose-dependent effect | 8.9 µM | – | – |
| CC(C)=CC(=O)/C=C(\C)CCC[C@@]1(C)Oc2c(c(=O)oc3cc(O)ccc23)[C@H]1C (relative stereo) [FUKANEFUROMARIN B] | – | 16.2 µM | – | – |
| CC(C)=CC(=O)/C=C(\C)CCC[C@@]1(C)Oc2c(c(=O)oc3cc(O)ccc23)[C@@H]1C (relative stereo) [FUKANEFUROMARIN A] | – | 13 µM | – | – |
| CC(C)=CC(=O)/C=C(/C)CCC[C@@]1(C)Oc2c(c(=O)oc3cc(O)ccc23)[C@@H]1C (relative stereo) [FUKANEFUROMARIN C] | Dose-dependent effect | 11.1 µM | – | – |
| CC(C)=CCC/C(C)=C/CC[C@@]1(C)Oc2c(c(=O)oc3cc(O)ccc23)[C@H]1C | – | – | inactive | Non-toxic |
| CC(C)=CCC/C(C)=C/CC[C@@]1(C)Oc2c(c(=O)oc3cc(O)ccc23)[C@@H]1C | – | – | inactive | Non-toxic |
| CC(C)=CC(=O)C/C(C)=C/CC[C@@]1(C)Oc2c(c(=O)oc3cc(O)ccc23)[C@@H]1C | – | 24.6 µM | – | – |
| CC(C)=CC(=O)C/C(C)=C/CC[C@@]1(C)Oc2c(c(=O)oc3cc(O)ccc23)[C@H]1C (relative stereo) | – | 31.2 µM | – | – |
